This note sets out measurements from ChEMBL document CHEMBL3867427, “Cytotoxic Guanidine Alkaloids from a French Polynesian Monanchora n. sp. Sponge” (J Nat Prod, 2016).

Data set [1] can be described thus: Antiproliferative activity against human MDA435 cells after 72 hrs by cell titer 96 aqueous one solution based assay. The conditions noted are these: MDA-MB-435, 72 h. The data set is classed as functional.
Data set [2] in a line: Antiproliferative activity against human HL60 cells at 1 to 10 uM after 72 hrs by cell titer 96 aqueous one solution based assay relative to control. In kind it is functional, HL-60.
Data set [3] in a line: Antiproliferative activity against human HL60 cells after 72 hrs by cell titer 96 aqueous one solution based assay. The conditions noted are these: HL-60, 72 h. In kind it is functional.
Data set [4] in a line: Antiproliferative activity against mouse B16F10 cells at 1 to 10 uM after 72 hrs by neutral red staining based assay relative to control. The data set is classed as functional, B16-F10. In short, it runs like this:
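B16F10 cells in supplemented DMEM at 37 °C, 5% CO2, 20 000/well, treated 24 h after plating with 1% DMSO final. After 72 h exposure, neutral red uptake (40 μg/mL, 3 h, 37 °C), acid-ethanol destain, absorbance 540 nm. Inhibition = [1 − (OD540 treated/OD540 control)] × 100 from triplicate experiments.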

Data set [5] is described as follows: Antiproliferative activity against mouse B16F10 cells after 72 hrs by neutral red staining based assay. The data set is classed as functional, cell-based. To be noted: B16-F10, 72 h. In short, it runs like this: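 Murine B16F10 (ATCC) in DMEM with pyruvate, 10% FBS, 2% glutamine, 1% pen-strep, 37 °C, 5% CO2. 20 000 cells/well dosed 24 h later (1% DMSO final). After 72 h, PBS rinse, neutral red 40 μg/mL for 3 h at 37 °C, destain with acetic acid/EtOH/H2O 1:50:49 for 30 min at RT, A540. IC50 over 10 ng/mL–10 μg/mL, separate duplicates.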

A short description of data set [6]: Cytotoxicity against human KB cells assessed as inhibition of cell proliferation at 1 uM after 72 hrs by cell titer 96 aqueous one solution based assay. In kind it is functional. In short, it runs like this:
(§1)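 KB cells in D-MEM with 10% FCS and antibiotics/fungizone under 5% CO2. 600 cells/well treated 24 h after seeding, 1% DMSO final, against DMSO controls. After 72 h, CellTiter 96 AQueous One for 3 h at 37 °C, absorbance 490 nm. Inhibition = [1 − (OD490 treated/OD490 control)] × 100, triplicate; mean ± SE.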

Data set [7] can be described thus: Antiproliferative activity against human HCT116 cells at 1 to 10 uM after 72 hrs by cell titer 96 aqueous one solution based assay relative to control. In kind it is functional, HCT-116.
Data set [8] can be described thus: Antiproliferative activity against human HCT116 cells after 72 hrs by cell titer 96 aqueous one solution based assay. In kind it is functional. The conditions noted are these: HCT-116, 72 h.
Data set [9] in a line: Antiproliferative activity against human KB cells after 72 hrs by cell titer 96 aqueous one solution based assay. In kind it is functional. In short, it runs like this:
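KB cells (NCI origin) in D-MEM with 10% fetal calf serum, penicillin, streptomycin and fungizone under 5% CO2. 600 cells/well, dosed 24 h after plating from DMSO stocks (1% DMSO final; DMSO-only controls). 72 h exposure, then CellTiter 96 AQueous One for 3 h at 37 °C, A490. IC50 (50% inhibition) from 5 nM–100 μM in separate duplicate experiments.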

Data set [10] in a line: Cytotoxicity against human KB cells assessed as inhibition of cell proliferation at 10 uM after 72 hrs by cell titer 96 aqueous one solution based assay. The data set is classed as functional. In short, it runs like this: as §1
The nature of data set [11]: Antiproliferative activity against human MDA435 cells at 1 to 10 uM after 72 hrs by cell titer 96 aqueous one solution based assay relative to control. The data set is classed as functional, MDA-MB-435.
Data set [12] is described as follows: Antiproliferative activity against human MRC5 cells after 72 hrs by cell titer 96 aqueous one solution based assay. The conditions noted are these: MRC5, 72 h.
Data set [13] in a line: Antiproliferative activity against human MRC5 cells at 1 to 10 uM after 72 hrs by cell titer 96 aqueous one solution based assay relative to control. To be noted: mrc5, 72 h.

In the case of `CC[C@H]1C=CCC[C@@]2(C[C@@H]3CC[C@@H]4[C@H](C(=O)OCCCCCCCCCCCCCCCC(=O)N(CCCN)CC(O)CCN)[C@]5(CCC[C@@H](C)O5)NC(=[N+]34)N2)O1` (stereo not given in full), the IC50 was 0.009 to 0.015 µM in data set [1]; 0.004 to 0.006 µM in data set [3]; 0.2 µM in [5]; 0.007 µM in [8]; 0.005 µM in [9]. The Activity in [2], in [4], in data set [7] and in data set [11] was 100% each time. Moreover, the inhibition at 1 µM in [6] amounted to 100%. Besides, the inhibition at 10 µM in data set [10] amounted to 99%.
In the case of `CC[C@H]1C=CCC[C@@]2(C[C@@H]3CC[C@@H]4[C@H](C(=O)OCCCCCCCCCCCCCCCC(=O)O)[C@]5(CCCCO5)NC(=[N+]34)N2)O1`, the inhibition at 1 µM in data set [6] was found to be 80%. The same compound gave a 50% inhibitory concentration (IC50) in data set [9] of 0.5 to 0.6 µM. Besides, the inhibition at 10 µM in [10] amounted to 95%.
In the case of `CCCCCCCCCc1cc2[n+](c(N)n1)CCC2`, the IC50 is 0.32 to 0.86 µM in [1]; 1.3 µM in data set [3]; 0.74 to 0.84 µM in [8]; 0.2 to 0.4 µM in data set [9]; 0.55 to 0.6 µM in data set [12]. Besides, the Activity in data set [2], in data set [7], in data set [11] and in data set [13] was 100% throughout. The inhibition at 1 µM in [6] came out at 82%. In addition, the inhibition at 10 µM in [10] was 99%.
Consider `CC[C@H]1C=CCC[C@@]2(C[C@@H]3CC[C@@H]4C[C@]5(CCC[C@@H](C)O5)NC(=[N+]43)N2)O1`, for which the inhibition at 1 µM in [6] was determined as 0%. Further, the inhibition at 10 µM in data set [10] came to 84%.
`CCCCCCCC[C@@H]1N=C(N)N2CCCC2=C1C(=O)OCCCCNC(=N)N`: the Activity in data set [2], in data set [7] and in data set [13] was 100% each time. The IC50 was 8 to 9.1 µM in [3], 3.4 to 4.2 µM in data set [8], 0.3 µM in data set [9] and 3.6 to 4.1 µM in data set [12]. In addition, the inhibition at 1 µM in [6] turned out to be 86%. For the same compound, in data set [10], the inhibition at 10 µM was determined as 100%.
On to `CC[C@H]1C=CCC[C@@]2(C[C@@H]3CC[C@@H]4[C@H](C(=O)OCCCCCCCCCCCCCCC(=O)N(CCCN)CC(O)CCN)[C@]5(CCC[C@@H](C)O5)NC(=[N+]34)N2)O1` (stereo not given in full), for which the Activity in data set [2], in data set [7] and in [13] was 100% each time. Moreover, the IC50 in data set [3] was 5 to 5.4 µM; in data set [8], 3.1 to 3.4 µM; in data set [9], 0.3 µM; in data set [12], 3.2 to 3.4 µM. Moreover, in data set [6], the inhibition at 1 µM was found to be 89%. In [10], the inhibition at 10 µM stood at 100%.
Turning to `CC[C@H]1C=CCC[C@@]2(C[C@@H]3CC[C@@H]4[C@H](C(=O)OCCCCCCCCCCCCCCCCC(=O)N(CCCN)CC(O)CCN)[C@]5(CCC[C@@H](C)O5)NC(=[N+]34)N2)O1` (stereo not given in full), the concentration for half-maximal inhibition (IC50) in data set [1] is 0.04 to 0.07 µM; in data set [3] it was 0.01 to 0.03 µM; in data set [5], 0.2 µM; in [8] it was 0.02 to 0.05 µM; in [9] it was 0.005 to 0.02 µM. The Activity in data set [2], in [4], in data set [7] and in [11] was 100% throughout. Further, in [6], the inhibition at 1 µM amounted to 96%. Further, the inhibition at 10 µM in data set [10] came to 100%.
For the compound `CCCCCCCCC[C@@H]1N=C(N)N2CCCC2=C1C(=O)OCCCCNC(=N)N`, the inhibition at 1 µM in data set [6] was determined as 97%. For the same compound, the IC50 in [9] came out at 0.03 µM. Besides, the inhibition at 10 µM in data set [10] turned out to be 100%.
`CCCCCCCCC[C@@H]1N=C(N)N2CCCC2=C1C(=O)O`: in data set [6], the inhibition at 1 µM worked out at 0%. Besides, the inhibition at 10 µM in data set [10] was found to be 72%.
Consider `CCCCCCC[C@@H]1N=C(N)N2CCCC2=C1C(=O)OCCCCNC(=N)N`, for which the inhibition at 1 µM in [6] came out at 80%. In data set [9], this compound yielded a 50% inhibitory concentration (IC50) of 0.1 to 0.2 µM. Further, the inhibition at 10 µM in data set [10] is 100%.
`CCCCCCCCCc1nc(N)[n+]2c(c1C(=O)OCCCCNC(=N)N)CCC2`: the Activity in data set [2], in data set [7] and in data set [13] was 100% in each case. Also, the half-maximal inhibitory concentration (IC50) in data set [3] was 3.6 to 5.4 µM; in [8], 3.4 to 3.5 µM; in [9], 0.1 µM; in data set [12] it was 3.4 to 3.9 µM. Moreover, the inhibition at 1 µM in [6] came to 89%. Moreover, the inhibition at 10 µM in [10] was determined as 98%.
In the case of `CC[C@H]1C=CCC[C@@]2(C[C@@H]3CC[C@@H]4[C@H](C(=O)OCCCCCCCCCCCCCCCC(=O)O)[C@]5(CCC[C@@H](C)O5)NC(=[N+]34)N2)O1`, in data set [6], the inhibition at 1 µM was 85%. The 50% inhibitory concentration (IC50) in data set [9] was in the range of 0.5 to 0.6 µM. The inhibition at 10 µM in data set [10] was 97%.
Compound `CC[C@H]1C=CCC[C@@]2(C[C@@H]3CC[C@@H]4[C@H](C(=O)OCCCCCCCCCCCCCCCCCC(=O)N(CCCN)CCCC(N)=O)[C@]5(CCC[C@@H](C)O5)NC(=[N+]34)N2)O1` gave an Activity in [4] of 100%. For the same compound, the half-inhibitory concentration (IC50) in data set [5] lay within 0.8 to 0.85 µM; in data set [9], 0.05 to 0.07 µM. In addition, in [6], the inhibition at 1 µM came to 100%. Further, in data set [10], the inhibition at 10 µM turned out to be 100%.
For the compound `CCCCCCC[C@@H]1N=C(N)N2CCCC2=C1C(=O)O`, the IC50 in data set [1] was 9.3 to 11 µM; in data set [3], 3.8 to 7.1 µM; in [8], 9.9 µM; in data set [9], 6.7 to 7.7 µM. The Activity in [2], in data set [7] and in data set [11] was 100% in each case. In data set [6], the inhibition at 1 µM was 61%. For the same compound, the inhibition at 10 µM in data set [10] was found to be 96%.
